Screens (PubChem BioAssay)
Most compounds without a hit are left out; they make up all but 3.4% or so of the library.
m5-HT2A agonist: activates the mouse 5-HT2A serotonin receptor; P35363; CHO-K1 mHTR2A beta-arrestin complementation, luminescence; percent of 30 µM serotonin response; activation, % at 7.6 µM; 360,000 tested, 0.66% active; AID 624169;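 active = activation above a run cutoff, the mean activation of all tested compounds plus 3 SD, cut at about 14% in these data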;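 also: 0% = plate median of compound wells and 100% = 30 µM serotonin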
TMEM16A act: activators or potentiators of mouse TMEM16A chloride channel; Q8BHY3; HEK293 TMEM16A/YFP-H148Q/I152L, iodide quench fluorescence; hits give low values; B-score at 10 µM; 340,000 tested, 0.3% active; AID 623877;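 active = fluorescence-ratio B-score plate-corrected deviation score at least 3 library SD below zero, with starting fluorescence score within 5 deviations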;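 also: channel opened by trigger with iodide after compound preincubation; score built on the fluorescence ratio of max minus min over baseline; more negative score means more quench and so TMEM16A activation or potentiation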
MC4R antagonist: antagonists of human melanocortin 4 receptor (MC4R); MC4R-expressing cells, MTII-stimulated cAMP, LANCE TR-FRET; AID 540295; inhibition, % at 6.5 µM; P32245; 360,000 tested, 0.48% active;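 active = inhibition above its plate's cutoff, the mean of tested wells on that plate plus 3 SD, cut at about 29% in these data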;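 also: 0% = Melanotan II alone and 100% = Melanotan II plus saturating MCL0020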
Target sequence (P32245 whole entry, looked up): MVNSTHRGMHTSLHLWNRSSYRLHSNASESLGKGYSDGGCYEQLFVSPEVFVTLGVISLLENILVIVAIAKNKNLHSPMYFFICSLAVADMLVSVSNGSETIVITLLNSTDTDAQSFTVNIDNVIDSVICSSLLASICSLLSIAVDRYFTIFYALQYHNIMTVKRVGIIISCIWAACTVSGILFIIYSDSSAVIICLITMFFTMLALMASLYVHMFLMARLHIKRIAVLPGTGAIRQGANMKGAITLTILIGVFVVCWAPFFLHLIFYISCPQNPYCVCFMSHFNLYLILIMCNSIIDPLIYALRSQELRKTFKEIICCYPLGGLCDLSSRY
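Assay system: U2OS-MC4R stable cell line; Also added: Melanotan II; Technique: Eu-cAMP/anti-cAMP TR-FRET, emission 671 nm; Times: 30-min compound, 1-h challenge, 1-h detection, room temperature.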
MC4R barr agon: activates human MC4R beta-arrestin recruitment. 360,000 tested, 0.98% active. P32245. activation, % at 8.9 µM. U2OS MC4R beta-arrestin complementation, luminescence; percent of melanotan II response, DMSO zero. AID 540308;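 active = activation above a per-plate cutoff, the mean activation of sample wells on that plate plus 3 SD, cut at about 8% in these data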
MIN6 prolif: MIN6 beta-cell proliferation induction | AID 2380 | proliferation, % at 10 µM | 330,000 tested, 0.29% active | MIN6 cells proliferation, ATPlite luminescence, 48 h; cells starved in 0.2% serum; 100% = growth in 10% serum;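 active = compounds whose signal lies at least 3.5 SD above the mean of all wells on their plate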;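 also: 0% = DMSO-treated cells in low-serum medium and 100% = 10% serum control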
ANO1 block: mouse TMEM16A channel inhibition, primary screen. 310,000 tested, 1.2% active. HEK293 TMEM16A/YFP iodide influx fluorescence, ionomycin. Q8BHY3. normalized B-score (activity score, 25-100; higher = stronger inhibition) at 10 µM;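 active = ratio plate-corrected score three or more library SD toward inhibition, starting fluorescence score within five deviations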;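 also: score derived from kinetic fluorescence span divided by baseline fluorescence per well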
An asterisk follows results filed as active; i = inactive; . = no result shown.

SMILES	m5-HT2A agonist	TMEM16A act	MC4R antagonist	MC4R barr agon	MIN6 prolif	ANO1 block
CC1=C(C(=O)N2CCCCCC2)CC(CC(=O)NCc2cccc3ccccc23)C(=O)N1CCC1=CCCCC1 (stereo unspecified)	-5	.	.	.	.	.
CC1=CC2=NC(=O)/C(=C\c3cc(C)n(-c4ccccc4)c3C)C(=N)N2O1	4	-4.9*	-8	6	-2	i
O=C(Nc1ccc2oc(-c3ccc4ccccc4c3)nc2c1)c1ccc2c(c1)OCCO2	1	i	18	8.6*	-5	i
Cc1ccc(OCC(=O)N2N=C(C(F)(F)F)CC2(O)C(C)(C)C)cc1C (stereo unspecified)	8	i	8	4	-3	100*
O=C(c1ccc(CS(=O)(=O)c2ccc(Br)cc2)o1)N1CCN(c2ccccn2)CC1	-5	-7.8*	-8	-1	-4	i
COc1ccc(-c2cc(NC=O)c3ncc(-c4ccc(OC)c(OC)c4)n3c2)cc1	10	.	-19	3	.	.
Cc1ccc(/C=N/NC(=O)CCCOc2ccc(Cl)cc2Cl)cc1[N+](=O)[O-]	-6	i	6	9.0*	-4	i
Cc1cc(C)n(CCCNC(=O)C2CCC(=O)N(CCc3ccc(Cl)cc3)C2)n1 (stereo unspecified)	9	i	1	-1	1	i
CC(=O)Nc1cc(-c2cccc(C(=O)NCCO)c2)cn2c(-c3ccc(F)c(Cl)c3)cnc12	3	.	9	7	.	.
O=C(CSc1nc2cc(Cl)ccc2s1)NCc1ccc2c(c1)OCO2	4	i	3	9.5*	0	i
Cc1cccc(NS(=O)(=O)c2cccc(C(=O)NCC(c3ccc(F)cc3)N3CCOCC3)c2)c1 (stereo unspecified)	0	i	3	3	.	.
O=C(Nc1ccc(CSc2ccccc2)cc1)c1ccccc1	2	i	5	-2	2	i
O=C(Nc1ccccc1)c1ccc(NCc2cccnc2)c(S(=O)(=O)N2CCOCC2)c1	-1	-6.8*	2	0	-2	i
COc1cccc(C(C)(O)c2nc(-c3ccc(N(C)C)cc3)cs2)c1 (stereo unspecified)	1	.	10	0	.	.
CC(OC(=O)C1CCN(S(=O)(=O)c2ccc3c(c2)OCCO3)CC1)C(=O)NC1(C#N)CCCCC1 (stereo unspecified)	-9	i	3	2	.	.
Cc1ccc(-c2noc(C3CCCN(C(=O)c4ccccc4Br)C3)n2)cc1 (stereo unspecified)	-3	i	5	-2	-5	100*
COc1cc2c(cc1OC)CN(C(=O)COc1ccccc1[N+](=O)[O-])CC2	-2	i	0	0	-3	100*
CCCCc1ccc(NC=C2C(=O)OC3(CCCCC3)OC2=O)cc1	-5	-19*	-4	-1	-1	i
CCCCC[C@@H](C)N1C[C@@H](COCc2ccccc2)Oc2cc(N3CCC[C@H]3COC)ccc2S1(=O)=O	1	.	.	.	.	.
COc1ccccc1C(=O)NC(CCSC)C(=O)OCC(=O)NC(=O)NCc1ccco1 (stereo unspecified)	3	-24*	13	3	-2	i
O=C(OC1CC2CC1[C@H]1CCCCN1C2=O)N1CCN(C(=O)c2ccccc2)CC1 (stereo partly specified)	4	.	.	.	.	.
Cc1nn(-c2cccc(Cl)c2)c2nc(C(F)(F)F)[nH]c(=O)c12	7	i	17	0	-3	100*
c1ccc(-c2csc3nnc(SCc4ccc5c(c4)OCCO5)n23)cc1	-6	i	-1	-1	3	25*
CCCCOc1ccc(CN2CCSCC2)cc1	2	i	-3	0	-2	i
Cc1ccc(-c2nnc(SCC(=O)Nc3sc(C)c(C)c3C#N)n2C)cc1	4	i	-2	3	0	i
SMILES	m5-HT2A agonist	TMEM16A act	MC4R antagonist	MC4R barr agon	MIN6 prolif	ANO1 block
Oc1ccc(-c2csc(Nc3ncccn3)n2)c(O)c1	-4	i	14	-1	-3	i
N#Cc1ccc(OCC(O)CN2CCN(c3ncc(C(F)(F)F)cc3Cl)CC2)cc1 (stereo unspecified)	-4	i	8	3	-3	25*
Cc1nn(-c2ccccc2)c(C)c1/C=N/n1cnnc1	-4	i	7	-5	-1	i
C=CCc1cccc2cc(C(=O)OCC(=O)c3ccccc3)c(=O)oc12	-3	i	6	9.5*	4	i
CC(C)c1nc(C(=O)N2CCc3c([nH]c4ccccc34)C2c2ccccn2)cs1 (stereo unspecified)	-4	i	4	9.0*	-3	i
COC(=O)c1cc(C(=O)c2ccc(C(C)(C)C)cc2)c[nH]1	-1	i	-3	0	-1	25*
CCOC(=O)c1sc(NC(=O)c2cc(-c3ccccc3C)nc3ccccc23)c(C#N)c1C	4	i	6	1	-4	100*
O=C(CSc1ccccn1)Nc1cccc(NC(=O)CSc2ccccn2)n1	3	i	-1	9.1*	1	i
CC1=C(C(=O)NC(C)C)C2(CCC(C)CC2)OC1=O (stereo unspecified)	-2	i	-1	-1	-2	25*
Cc1cnc(C(=O)Nc2ccc(OC(F)(F)F)cc2)cn1	6	i	-7	-1	-1	i
O=C(c1nn2c(C(F)(F)F)cc(-c3ccco3)nc2c1Br)N1CCCc2ccccc21	-2	i	-7	-1	-4	i
O=C(Nc1ccc(Br)cc1)C1CC(c2c(F)cccc2Cl)=NO1 (stereo unspecified)	-3	i	3	1	-3	25*
CCCOc1ccc(C(=O)NNC(=S)NC(=O)c2cccs2)cc1	-14	i	4	-8	-7	100*
CC1CCc2c(sc3nc(C4CC4)nc(N4CCN(C(=O)c5ccco5)CC4)c23)C1 (stereo unspecified)	-5	i	21	-1	-3	100*
Cc1ccc(-c2csc(NC(=O)CN3CCOCC3)n2)cc1	-1	i	8	-1	-1	i
CC(=O)c1cccc(NC(=O)CSc2nnnn2C2CCCC2)c1	7	i	10	-1	2	.
